From ChEMBL document CHEMBL3616436, “Synthesis, cytotoxicity and antimicrobial activity of thiourea derivatives incorporating 3-(trifluoromethyl)phenyl moiety” (Eur J Med Chem, 2015)
≈ marks a conversion by molar mass, not a printed value. Calls of active or inactive are those of the source. No cut-off for these calls is given here.

Key:
[1] = test system: Staphylococcus aureus; assay: Antimicrobial activity against Staphylococcus aureus ATCC 25923 after 18 hrs by twofold serial microdilution method; type: functional; details: ATCC 25923, 18 h
[2] = test system: Bacillus subtilis; assay: Antimicrobial activity against Bacillus subtilis ATCC 6633 at 400 ug after 18 hrs by disc-diffusion method; type: functional; details: ATCC 6633, 18 h, read-out: IZ
Procedure, shortened: (§1)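 Disc diffusion on Mueller-Hinton II agar per CLSI; 9 mm paper discs loaded with 400 µg compound from DMSO solution, dried, placed on agar; growth inhibition zone diameter read after 18 h at 35°C.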

[3] = test system: Staphylococcus aureus; assay: Antimicrobial activity against Staphylococcus aureus ATCC 6538 after 18 hrs by twofold serial microdilution method; type: functional; details: ATCC 6538, 18 h
[4] = test system: Staphylococcus epidermidis; assay: Antimicrobial activity against Staphylococcus epidermidis ATCC 12228 at 400 ug after 18 hrs by disc-diffusion method; type: functional; details: ATCC 12228, 18 h, read-out: IZ; procedure, shortened: as §1
[5] = test system: Human immunodeficiency virus 1; assay: Antiviral activity against HIV1 3B infected in human MT4 cells assessed as protection against virus-induced cytopathogenicity by MTT assay; type: functional, organism-based; details: Human immunodeficiency virus 1, 3B
[6] = test system: Staphylococcus epidermidis; assay: Antimicrobial activity against Staphylococcus epidermidis ATCC 35984 after 18 hrs by twofold serial microdilution method; type: functional; details: ATCC 35984, 18 h
[7] = Cytotoxicity against human MT4 cells; type: cell-based
[8] = test system: Staphylococcus aureus; assay: Antimicrobial activity against Staphylococcus aureus NCTC 4163 after 18 hrs by twofold serial microdilution method; type: functional; details: NCTC 4163, 18 h
[9] = test system: Human alphaherpesvirus 1; assay: Antiviral activity against Human herpesvirus 1 KOS ATCC VR-1493 infected in African green monkey Vero 76 cells assessed as reduction of virus-plaque formation after 3 days by crystal violet staining; type: functional, organism-based; details: Human alphaherpesvirus 1, KOS ATCC VR1493, Vero, 72 h
Procedure, shortened: (§2)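 Plaque reduction: Vero-76 at 2x10^5 cells/well grown to confluent monolayers, infected 2 h at 50–100 PFU/well; after removing unadsorbed virus, overlay of D-MEM, 1% inactivated FBS, 0.75% methylcellulose with or without serial compound dilutions; 3 days at 37°C, fixed and stained with crystal violet in 50% ethanol, plaques counted; EC50 by linear regression.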

[10] = test system: Enterococcus faecalis; assay: Antimicrobial activity against Enterococcus faecalis ATCC 29212 at 400 ug after 18 hrs by disc-diffusion method; type: functional; details: ATCC 29212, 18 h, read-out: IZ; procedure, shortened: as §1
[11] = test system: Micrococcus luteus; assay: Antimicrobial activity against Micrococcus luteus ATCC 9341 at 400 ug after 18 hrs by disc-diffusion method; type: functional; details: ATCC 9341, 18 h, read-out: IZ; procedure, shortened: as §1
[12] = test system: Mammalian orthoreovirus 1; assay: Antiviral activity against Reovirus type-1 ATCC VR-214 infected in BHK cells assessed as protection against virus-induced cytopathogenicity after 3 to 4 days by MTT assay; type: functional, cell-based; details: Mammalian orthoreovirus 1, ATCC VR-214, BHK
Procedure, shortened: (§3)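 Cells seeded in 96-well plates (BHK 5x10^4, MDBK 3x10^4 cells/well), grown overnight to confluence, infected at m.o.i. 0.01 (BHK for Reo-1, MDBK for BVDV); serial compound dilutions in maintenance medium with 0.5% inactivated FBS added after 1 h; viability by MTT after 3–4 days at 37°C; EC50 for 50% protection by linear regression.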

[13] = test system: Vesicular stomatitis virus; assay: Antiviral activity against Vesicular stomatitis virus ATCC VR 1540 infected in African green monkey Vero 76 cells assessed as reduction of virus-plaque formation after 2 days by crystal violet staining; type: functional, organism-based; details: ATCC VR 1540, Vero, 48 h
[14] = test system: Staphylococcus aureus; assay: Antimicrobial activity against Staphylococcus aureus ATCC 25923 at 400 ug after 18 hrs by disc-diffusion method; type: functional; details: ATCC 25923, 18 h, read-out: IZ; procedure, shortened: as §1
[15] = test system: Bacillus cereus; assay: Antimicrobial activity against Bacillus cereus ATCC 11778 at 400 ug after 18 hrs by disc-diffusion method; type: functional; details: ATCC 11778, 18 h, read-out: IZ; procedure, shortened: as §1
[16] = test system: Enterococcus hirae; assay: Antimicrobial activity against Enterococcus hirae ATCC 10541 at 400 ug after 18 hrs by disc-diffusion method; type: functional; procedure, shortened: as §1
[17] = Cytotoxicity against BHK cells assessed as cell viability after 48 to 96 hrs by MTT assay; type: cell-based, Mesocricetus auratus; details: hamster
[18] = test system: Mycobacterium tuberculosis; assay: Antimycobacterial activity against drug-sensitive Mycobacterium tuberculosis Spec. 192; type: functional
Procedure, shortened: (§4)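 Classical test-tube successive-dilution method in Youmans' modification of Proskauer and Beck liquid medium with 10% bovine serum. Inoculum came from 14-day cultures. DMSO stock was 10 mg/mL, diluted geometrically in medium. Tubes were incubated at 37 °C. Concentrations tested were 3.1, 6.2, 12.5, 25, 50 and 100 µg/ml. MIC is the minimum concentration inhibiting growth relative to compound-free tubes.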

[19] = test system: Vaccinia virus; assay: Antiviral activity against Human Vaccinia virus ATCC VR-1549 infected in African green monkey Vero 76 cells assessed as reduction of virus-plaque formation after 3 days by crystal violet staining; type: functional, organism-based; details: Orthopoxvirus vaccinia, ATCC VR-1549, Vero, 72 h
[20] = Cytotoxicity against bovine MDBK cells assessed as cell viability after 48 to 96 hrs by MTT assay; type: cell-based, Bos taurus; details: cattle
[21] = test system: Staphylococcus epidermidis; assay: Antimicrobial activity against Staphylococcus epidermidis ATCC 12228 after 18 hrs by twofold serial microdilution method; type: functional; details: ATCC 12228, 18 h
[22] = test system: Yellow fever virus; assay: Antiviral activity against Yellow fever virus 17D infected in BHK cells assessed as protection against virus-induced cytopathogenicity after 3 to 4 days by MTT assay; type: functional, cell-based
[23] = test system: Micrococcus luteus; assay: Antimicrobial activity against Micrococcus luteus ATCC 10240 at 400 ug after 18 hrs by disc-diffusion method; type: functional; details: ATCC 10240, 18 h, read-out: IZ; procedure, shortened: as §1
[24] = Antiviral activity against Bovine viral diarrhea virus 1-NADL ATCC VR-534 infected in MDBK cells assessed as protection against virus-induced cytopathogenicity after 3 to 4 days by MTT assay; type: functional, cell-based; details: Bovine viral diarrhea virus isolates and strains, ATCC VR-534, MDBK; procedure, shortened: as §3
[25] = Cytotoxicity against African green monkey Vero 76 cells assessed as cell viability after 48 to 96 hrs by crystal violet staining; type: cell-based; details: chlorocebus sabaeus
[26] = test system: Proteus vulgaris; assay: Antimicrobial activity against Proteus vulgaris NCTC 4635 at 400 ug after 18 hrs by disc-diffusion method; type: functional; procedure, shortened: as §1
[27] = test system: Staphylococcus aureus; assay: Antimicrobial activity against Staphylococcus aureus ATCC 29213 after 18 hrs by twofold serial microdilution method; type: functional; details: ATCC 29213, 18 h
[28] = test system: Staphylococcus epidermidis; assay: Antimicrobial activity against Staphylococcus epidermidis ATCC 35984 at 400 ug after 18 hrs by disc-diffusion method; type: functional; details: ATCC 35984, 18 h, read-out: IZ; procedure, shortened: as §1
[29] = test system: Staphylococcus aureus; assay: Antimicrobial activity against Staphylococcus aureus ATCC 6538 at 400 ug after 18 hrs by disc-diffusion method; type: functional; details: ATCC 6538, 18 h, read-out: IZ; procedure, shortened: as §1
[30] = test system: Coxsackievirus B5; assay: Antiviral activity against Human coxsackievirus B5 ATCC VR-29 infected in African green monkey Vero 76 cells assessed as reduction of virus-plaque formation after 3 days by crystal violet staining; type: functional, organism-based; details: Enterovirus B, ATCC VR-29, Vero, 72 h; procedure, shortened: as §2
[31] = test system: Poliovirus 1; assay: Antiviral activity against Poliovirus type 1 ATCC VR-1562 infected in African green monkey Vero 76 cells assessed as reduction of virus-plaque formation after 2 days by crystal violet staining; type: functional, organism-based; details: Enterovirus C, ATCC VR-1562, Vero, 48 h
[32] = test system: Staphylococcus aureus; assay: Antimicrobial activity against Staphylococcus aureus ATCC 29213 at 400 ug after 18 hrs by disc-diffusion method; type: functional; details: ATCC 29213, 18 h, read-out: IZ; procedure, shortened: as §1
[33] = test system: Mycobacterium tuberculosis; assay: Antimycobacterial activity against Mycobacterium tuberculosis H37Rv ATCC 25618; type: functional; procedure, shortened: as §4
[34] = test system: Staphylococcus aureus; assay: Antimicrobial activity against Staphylococcus aureus NCTC 4163 at 400 ug after 18 hrs by disc-diffusion method; type: functional; details: NCTC 4163, 18 h, read-out: IZ; procedure, shortened: as §1

SMILES	MIC [1]	zone of inhibition at 400 µg/disc [2]	MIC [3]	zone of inhibition at 400 µg/disc [4]	EC50 [5]	MIC [6]	CC50 [7]	MIC [8]	EC50 [9]	zone of inhibition at 400 µg/disc [10]	zone of inhibition at 400 µg/disc [11]	EC50 [12]	EC50 [13]	zone of inhibition at 400 µg/disc [14]	zone of inhibition at 400 µg/disc [15]	CC50 [17]	MIC [18]	EC50 [19]	CC50 [20]	MIC [21]	also measured
FC(F)(F)c1cccc(NC(=S)NCc2ccco2)c1	256 µg/mL (≈ 852 µM)	15 mm	256 µg/mL (≈ 852 µM)	12 mm	> 43 µM	512 µg/mL (≈ 1700 µM)	43 µM	256 µg/mL (≈ 852 µM)	> 50 µM	0 mm	13 mm	> 48 µM	> 50 µM	14 mm	13 mm	48 µM	> 100 µg/mL	> 50 µM	> 100 µM	256 µg/mL (≈ 852 µM)	zone of inhibition at 400 µg/disc ([16]; ATCC 10541, 18 h, read-out: IZ): 13 mm; EC50 [22]: > 48 µM; zone of inhibition at 400 µg/disc [23]: 13 mm; EC50 [24]: > 100 µM; CC50 [25]: 50 µM; inhibition zone (IZ) [26]: inactive; MIC [27]: 256 µg/mL (≈ 852 µM); zone of inhibition at 400 µg/disc [28]: 13 mm; zone of inhibition at 400 µg/disc [29]: 14 mm; EC50 [30]: > 50 µM; EC50 [31]: > 50 µM; zone of inhibition at 400 µg/disc [32]: 19 mm; MIC [33]: > 100 µg/mL; zone of inhibition at 400 µg/disc [34]: 14 mm
CSCCCNC(=S)Nc1cccc(C(F)(F)F)c1	32 µg/mL (≈ 104 µM)	18 mm	32 µg/mL (≈ 104 µM)	20 mm	> 43 µM	64 µg/mL (≈ 208 µM)	43 µM	32 µg/mL (≈ 104 µM)	> 100 µM	13 mm	20 mm	> 100 µM	> 100 µM	18 mm	19 mm	> 100 µM	100 µg/mL (≈ 324 µM)	> 100 µM	> 100 µM	32 µg/mL (≈ 104 µM)	inhibition zone (IZ) [16]: inactive; EC50 [22]: > 100 µM; zone of inhibition at 400 µg/disc [23]: 16 mm; EC50 [24]: > 100 µM; CC50 [25]: > 100 µM; inhibition zone (IZ) [26]: inactive; MIC [27]: 32 µg/mL (≈ 104 µM); zone of inhibition at 400 µg/disc [28]: 16 mm; zone of inhibition at 400 µg/disc [29]: 18 mm; EC50 [30]: > 100 µM; EC50 [31]: > 100 µM; zone of inhibition at 400 µg/disc [32]: 18 mm; MIC [33]: 50 µg/mL (≈ 162 µM); zone of inhibition at 400 µg/disc [34]: 19 mm
